Reference: ChEMBL document CHEMBL1141776, “Gymnoascolides A-C: aromatic butenolides from an Australian isolate of the soil ascomycete Gymnoascus reessii” (2005)
Activity calls are given as the source filed them. No cut-off for these calls is given here.

Key:
NS1 = assay: Cytotoxicity against mouse NS1 cells; format: functional, cell-based
Bacillus subtilis = assay: Antibacterial activity against Bacillus subtilis; format: functional, organism-based
[1] = test system: Haemonchus contortus (nematode); assay: Nematicidal activity against Haemonchus contortus
Candida albicans [2] = assay: Antifungal activity against Candida albicans after 48 hrs by agar-based microtiter plate assay; format: functional
Procedure, shortened: (§1)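 Agar-based microtiter plate assay: spores (20 000 sp/well) applied to potato dextrose agar in wells containing serial 2-fold dilutions of test compound. Plates incubated at 24 °C; fungal growth assessed qualitatively at 48 h.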

Parastagonospora nodorum = assay: Antifungal activity against Septoria nodorum after 48 hrs by agar-based microtiter plate assay; format: functional; procedure, shortened: as §1
Candida albicans [3] = assay: Antifungal activity against Candida albicans up to […] after 48 hrs by agar-based microtiter plate assay; format: functional, organism-based; procedure, shortened: as §1

CO[C@@H]1OC(=O)C(c2ccccc2)=C1C(O)c1ccccc1 (stereo partly specified)
Activity (NS1): inactive
Activity (Bacillus subtilis): inactive
Activity [1]: inactive

CO[C@H]1OC(=O)C(c2ccccc2)=C1C(O)c1ccccc1 (stereo partly specified)
Activity (NS1): inactive
Activity (Bacillus subtilis): inactive
Activity [1]: inactive

C[C@@H]1[C@H](O)[C@@H](C)/C=C/C=C/C=C/C=C/C=C/C=C/C=C/[C@H](O[C@@H]2O[C@H](C)[C@@H](O)[C@H](N)[C@@H]2O)C[C@@H]2O[C@](O)(C[C@@H](O)C[C@@H](O)[C@H](O)CC[C@@H](O)C[C@@H](O)CC(=O)O[C@H]1C)C[C@H](O)[C@H]2C(=O)O [AMPHOTERICIN B]
LD99 (Candida albicans [2]): 0.0031 mg/mL
LD99 (Parastagonospora nodorum): 0.0031 mg/mL

CCCC[C@H]1C(=O)O[C@H](C)[C@H](NC(=O)c2cccc(NC=O)c2O)C(=O)O[C@@H](C)[C@@H]1OC(=O)CC(C)C [ANTIMYCIN A3]
LD99 (Candida albicans [2]): 0.05 mg/mL
LD99 (Parastagonospora nodorum): 0.0002 mg/mL

CN(CC[C@H](N)CC(=O)N[C@@H]1C=C[C@@H](n2ccc(N)nc2=O)O[C@H]1C(=O)O)C(=N)N.Cl [BLASTICIDIN S HCL]
LD99 (Candida albicans [2]): 0.00039 mg/mL
LD99 (Parastagonospora nodorum): 0.0016 mg/mL

C[C@@H]1C[C@@H]([C@H](O)CC2CC(=O)NC(=O)C2)C(=O)[C@@H](C)C1 [CYCLOHEXIMIDE]
Activity (Candida albicans [3]): inactive
LD99 (Parastagonospora nodorum): 0.0063 mg/mL

O=C1OCC(Cc2ccccc2)=C1c1ccccc1 [GYMNOASCOLIDE A]
Activity (Candida albicans [3]): inactive
Activity (NS1): inactive
Activity (Bacillus subtilis): inactive
Activity [1]: inactive
LD99 (Parastagonospora nodorum): 0.013 mg/mL

C[C@@H]1C[C@H]2O[C@@H]2/C=C\C=C\C(=O)Cc2c(Cl)c(O)cc(O)c2C(=O)O1 [RADICICOL]
LD99 (Candida albicans [2]): 0.012 mg/mL
LD99 (Parastagonospora nodorum): 0.012 mg/mL
